Experimental findings from ChEMBL document CHEMBL1157559, “Synthesis and biological evaluation of novel pyrazolyl-2,4-thiazolidinediones as anti-inflammatory and neuroprotective agents” (Bioorg Med Chem, 2010) are described below.

Data set [1] relates to Rattus norvegicus. The data set can be described thus: Antiinflammatory activity in Wistar albino rat acute inflammatory model assessed as inhibition of formalin-induced paw edema at 20 mg/kg, po administered 1 hr before formalin challenge measured after 2 hrs by plethysmometer relative to control. In kind it is functional. Further details: scale not given: the % may be the effect or the level left. The method, boiled down:
(§1)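 Male Wistar rats, 180–200 g, groups of five. Test compound 20 mg/kg po; 1 h later 0.1 mL 2% formalin injected subplantar into left hind paw under light ether anesthesia. Paw volume by water plethysmometer at 0 and 1, 2, 3, 4 h after formalin. % inhibition = (Vt−V0)control minus (Vt−V0)treated, divided by (Vt−V0)control ×100. Mean ± SEM, ANOVA with Student–Newman–Keuls.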

Data set [2] concerns Rattus norvegicus. The data set can be described thus: Antiinflammatory activity in Wistar albino rat sub-acute inflammatory model assessed as inhibition of turpentine oil-induced granuloma pouch exudate volume at 20 mg/kg, po 1 hr before turpentine oil challenge for 7 days assessed measured on day 8. In kind it is functional. The method, boiled down:
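Male rats 120–150 g, five per group. Subcutaneous dorsal pouch made under ether with 2 mL air, then 0.5 mL turpentine oil injected. Compound 20 mg/kg po 1 h before turpentine, then daily for seven days. On day 8 exudate drawn by syringe under anesthesia and volume measured. % inhibition = (Vcontrol − Vtreated)/Vcontrol ×100.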

Data set [3] concerns Rattus norvegicus. Nature of the data set: Antiinflammatory activity in po dosed Wistar albino rat acute inflammatory model assessed as inhibition of formalin-induced paw edema administered 1 hr before formalin challenge measured after 3 hrs by plethysmometer. In kind it is functional. The method, boiled down: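 Rats dosed orally at 5, 10, 20, 40 and 50 mg/kg body weight. Edema volume inhibition measured 3 h after subplantar formalin (2%, 0.1 mL), and ED50 determined from these doses.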

The subject of data set [4] is Rattus norvegicus. The data set can be described thus: Antiinflammatory activity in Wistar albino rat sub-acute inflammatory model assessed as inhibition of formalin-induced paw edema at 20 mg/kg, po administered daily for 7 days by plethysmometer relative to control. In kind it is functional. The settings on record: 168 h. The method, boiled down:
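Rats dosed orally at 20 mg/kg daily for 7 consecutive days. 0.1 mL 2% formalin given subplantar in left hind paw under light ether 1 h after the first oral dose, with a second injection on day 3. Paw edema weight (g) measured on day 8. % inhibition = (control − treated)/control ×100. Groups of five.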

The target of data set [5] is T1, Prostaglandin G/H synthase 2 (Homo sapiens) (UniProt P35354).
T1 sequence (whole entry): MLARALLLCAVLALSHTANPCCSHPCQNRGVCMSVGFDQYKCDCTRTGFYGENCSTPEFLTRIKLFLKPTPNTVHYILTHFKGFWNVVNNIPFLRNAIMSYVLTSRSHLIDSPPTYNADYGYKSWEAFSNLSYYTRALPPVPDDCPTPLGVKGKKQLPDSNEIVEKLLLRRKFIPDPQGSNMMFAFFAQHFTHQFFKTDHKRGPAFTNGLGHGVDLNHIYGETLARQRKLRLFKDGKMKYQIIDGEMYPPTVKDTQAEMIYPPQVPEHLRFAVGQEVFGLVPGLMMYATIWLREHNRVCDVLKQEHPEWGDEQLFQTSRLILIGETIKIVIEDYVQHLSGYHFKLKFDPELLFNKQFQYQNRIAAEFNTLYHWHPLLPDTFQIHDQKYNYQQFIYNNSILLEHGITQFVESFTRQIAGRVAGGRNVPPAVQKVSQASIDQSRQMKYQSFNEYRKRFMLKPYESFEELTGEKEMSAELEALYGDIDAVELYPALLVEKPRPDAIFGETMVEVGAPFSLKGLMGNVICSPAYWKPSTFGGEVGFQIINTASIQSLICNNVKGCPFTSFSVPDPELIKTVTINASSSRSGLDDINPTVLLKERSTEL
The settings on record: at 10 µM.

Data set [6] concerns Rattus norvegicus. Nature of the data set: Gastrointestinal toxicity in Wistar albino rat assessed as ulceration at 100 mg/kg/day, po administered twice daily for 3 days. In kind it is organism-based. On the set-up: route oral. The settings on record: in vivo, 72 h. The method, boiled down: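 Male rats 180–200 g, groups of five, fasted 12 h with water available. Compounds given orally as two equal doses at 0 and 12 h, 100 mg/kg per day, for three successive days; vehicle control 1% gum acacia. Rats killed 6 h after last dose. Stomach opened along greater curvature, washed with cold saline and inspected under 3× lens for hyperemia, hemorrhage, erosions or ulcers.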

Another data set relates to THP-1. Nature of the data set: Cytotoxicity against LPS and IFN-gamma-stimulated human THP1 cells after 24 hrs. In kind it is functional, cell-based. The following applies: THP-1, 24 h. Summed up:
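THP-1 cells, 24-well, in DMEM-F12 with 5% FBS. Compound or DMSO added 15 min before LPS 0.5 µg/mL plus IFN-γ 150 U/mL. After 24 h, LDH release (fraction of Triton-lysed value, OD 490) and MTT were read. EC50 taken from curves of at least three independent experiments; the lower of the two assay values was reported.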

The target of data set [7] is T2, Prostaglandin G/H synthase 1 (Ovis aries) (UniProt P05979).
T2 sequence (whole entry): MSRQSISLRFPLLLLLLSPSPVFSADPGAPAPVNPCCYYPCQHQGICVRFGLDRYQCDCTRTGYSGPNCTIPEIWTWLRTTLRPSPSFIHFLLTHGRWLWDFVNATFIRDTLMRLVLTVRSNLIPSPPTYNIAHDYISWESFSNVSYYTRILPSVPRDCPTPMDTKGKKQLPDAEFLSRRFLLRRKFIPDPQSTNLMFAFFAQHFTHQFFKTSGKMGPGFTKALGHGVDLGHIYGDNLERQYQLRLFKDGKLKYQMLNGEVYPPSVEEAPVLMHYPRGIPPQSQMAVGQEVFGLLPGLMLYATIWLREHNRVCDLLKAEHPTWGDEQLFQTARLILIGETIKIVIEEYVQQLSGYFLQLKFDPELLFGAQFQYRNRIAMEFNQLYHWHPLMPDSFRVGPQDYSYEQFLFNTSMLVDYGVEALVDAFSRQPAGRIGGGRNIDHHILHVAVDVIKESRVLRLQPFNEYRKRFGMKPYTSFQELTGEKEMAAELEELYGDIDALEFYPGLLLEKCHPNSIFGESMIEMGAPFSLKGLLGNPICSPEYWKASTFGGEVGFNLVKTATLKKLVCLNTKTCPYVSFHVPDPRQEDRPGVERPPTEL
The data set can be described thus: Inhibition of ovine COX1 at 10 uM. The method, boiled down: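 Kit assay with ovine COX-1, run per manufacturer's protocol. Read-out was percent inhibition of prostaglandin production, with compound at 10 µM and three experiments.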

The test system of a further data set is HL-60. Nature of the data set: Inhibition of phagocyte respiratory burst in human HL60 cells after 6 to 7 days by luminol-induced chemiluminescence. In kind it is functional, cell-based. Summed up: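 HL-60 cells differentiated 6–7 days in DMEM-F12 with 10% FBS and 1.3% DMSO, washed into serum-free, phenol red-free medium, then held 30 min at 37 °C before compound or DMSO was added. Luminol injected, 7.5 min baseline recorded, then FMLP injected (final 1 µM; luminol 5 mM; DMSO 0.5%). Chemiluminescence recorded 30 min at 37 °C; read-out was area under the curve.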

The test system of data set [8] is Rattus norvegicus. The data set can be described thus: Antiinflammatory activity in Wistar albino rat acute inflammatory model assessed as inhibition of formalin-induced paw edema at 20 mg/kg, po administered 1 hr before formalin challenge measured after 3 hrs by plethysmometer relative to control. On the set-up: scale not given: the % may be the effect or the level left. In kind it is functional. Summed up:
as §1

Data set [9] relates to Rattus norvegicus. The data set can be described thus: Antiinflammatory activity in Wistar albino rat acute inflammatory model assessed as inhibition of formalin-induced paw edema at 20 mg/kg, po administered 1 hr before formalin challenge measured after 1 hr by plethysmometer relative to control. In kind it is functional. Further details: scale not given: the % may be the effect or the level left. The method, boiled down: as §1

For the compound `O=C1NC(=O)/C(=C/c2cn(-c3ccc([N+](=O)[O-])cc3)nc2-c2ccc(Cl)cc2)S1`, the Activity worked out at 46% in the data set on Rattus norvegicus [1], 0% in the data set with Rattus norvegicus [6], 68% with Rattus norvegicus [8] and 24% with Rattus norvegicus [9]. Moreover, the inhibition in vivo at 20 mg/kg in the data set on Rattus norvegicus [2] and in the data set with Rattus norvegicus [4] was 51% throughout. Further, the ED50 with Rattus norvegicus [3] stood at 15.2 mg/kg. Also, the inhibition is 19.4% in data set [5] and 28.4% in [7]. Also, in the data set on THP-1, the EC50 is over 100000 nM. Besides, the IC50 in the data set with HL-60 was 1000 nM.

Usually inhibition in vivo stands for the change of the read-out against control, counted positive when it falls. By ED50 is commonly meant the midpoint of the dose-response relation. As a reminder, the inhibition is the change of the read-out against control, counted positive when it falls. In general, EC50 refers to the concentration that produces a half-maximal response. The term IC50 denotes the concentration that inhibits the measured activity by half.
